The source of these data is ChEMBL document CHEMBL4145483, “Quinoxaline derivatives as new inhibitors of coxsackievirus B5” (Eur J Med Chem, 2018).

≈ marks a conversion by molar mass, not a printed value.

For data set [1], the system named is Human immunodeficiency virus 1. Briefly: Antiviral activity against HIV1 3B infected in human MT4 cells assessed as inhibition of viral replication by MTT assay. The data set is classed as functional, organism-based. The following applies: Human immunodeficiency virus 1, 3B. The method, boiled down:
(§1)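 MT-4 cells in exponential growth are acutely infected with HIV-1 at m.o.i. 0.01 and exposed to serial compound dilutions. Viability is read by MTT after 3–4 days at 37 °C. EC50 is the concentration giving 50% protection from virus-induced cytopathogenicity, and CC50 is taken from mock-infected MT-4 cells. Both are fitted by linear regression, and the selectivity index is CC50/EC50.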

The nature of data set [2]: Cytotoxicity against African green monkey Vero 76 cells assessed as reduction in cell viability after 48 to 96 hrs by MTT assay. The data set is classed as cell-based. As to conditions: chlorocebus sabaeus. The method, boiled down:
(§2)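 Cells are grown in medium with serum: MT-4 at 4×10^5 cells/ml in RPMI-1640 with 10% FBS; MDBK at 6×10^5 in MEM-E with 10% horse serum; BHK at 1×10^6 in MEM-E with 10% FBS; Vero-76 at 4×10^5 in D-MEM with 10% FBS. Serial dilutions are added at 37 °C, 5% CO2, and viability is read by MTT after 48–96 h. CC50 comes from linear regression. For MDBK, selectivity index is CC50/BVDV EC50.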
In general terms: Tetrazolium assays rely on reduction of a dye to a coloured formazan, in cell work by metabolically active cells.

Data set [3] concerns Bovine viral diarrhea virus 1. Nature of the data set: Antiviral activity against BVDV NADL ATCC VR-534 infected in MDBK cells assessed as protection against virus-induced cytopathic effect after 3 to 4 days by MTT assay. It counts as functional, organism-based, Bovine viral diarrhea virus 1-NADL. As to conditions: Bovine viral diarrhea virus isolates and strains, ATCC VR-534, MDBK. An outline of the steps:
(§3)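 Cytopathic-effect protection assay. MDBK (BVDV) or BHK (Reo-1) cells are infected in the presence of serial compound dilutions. After 3 or 4 days at 37 °C, viability is read by MTT. EC50 is the concentration giving 50% protection from virus-induced cytopathogenicity, derived by linear regression.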
For orientation: Protection from cytopathic effect is a common read-out in antiviral testing.

Another data set deals with Human alphaherpesvirus 1. Briefly: Antiviral activity against HSV1 KOS ATCC VR 1493 infected in African green monkey Vero 76 cells after 3 days by plaque reduction assay. The data set is classed as functional, organism-based. The following applies: Human alphaherpesvirus 1, KOS ATCC VR1493, Vero 76, 72 h. The method, boiled down:
(§4)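 Plaque reduction in Vero-76 monolayers, with cytotoxicity measured in parallel on the same plate. EC50 is the concentration reducing plaque number by 50%, derived by linear regression. CC50 is the concentration reducing viability of mock-infected Vero-76 cells by 50%, by MTT. Selectivity index is CC50/EC50.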
In general terms: In a plaque reduction assay, fewer plaques than in the control indicate reduced infectivity or spread.

For a further data set, the system named is Yellow fever virus. Nature of the data set: Antiviral activity against Yellow fever virus 17D infected in golden hamster BHK21 cells assessed as protection against virus-induced cytopathic effect after 3 to 4 days by MTT assay. The data set is classed as functional, organism-based. As to conditions: BHK-21.
The subject of the next data set is Vaccinia virus. Briefly: Antiviral activity against Vaccinia virus Lister ATCC VR 1549 infected in African green monkey Vero 76 cells after 3 days by plaque reduction assay. It counts as functional, organism-based. The following applies: Orthopoxvirus vaccinia, ATCC VR 1549, Vero 76, 72 h.
The test system of the next data set is Human orthopneumovirus. Nature of the data set: Antiviral activity against Human respiratory syncytial virus A2 ATCC VR 1540 infected in African green monkey Vero 76 cells after 5 days by plaque reduction assay. The data set is classed as functional, organism-based. As to conditions: ATCC VR 1540, Vero 76, 120 h. The method, boiled down: as §4
A short description of data set [4]: Cytotoxicity against golden hamster BHK21 cells assessed as reduction in cell viability after 48 to 96 hrs by MTT assay. The data set is classed as cell-based, Mesocricetus auratus, BHK-21. An outline of the steps: as §2
Data set [5] relates to Mammalian orthoreovirus 1. Nature of the data set: Antiviral activity against Reovirus 1 3651 ATCC VR-214 infected in golden hamster BHK21 cells assessed as protection against virus-induced cytopathic effect after 3 to 4 days by MTT assay. The data set is classed as functional, organism-based. The following applies: Mammalian orthoreovirus 1, 3651 ATCC VR-214, BHK-21. An outline of the steps:
as §3

Another data set has as its system Coxsackievirus B5. Nature of the data set: Antiviral activity against Coxsackievirus B5 Ohio-1 ATCC VR 29 infected in African green monkey Vero 76 cells after 3 days by plaque reduction assay. The data set is classed as functional, organism-based. As to conditions: Enterovirus B, Ohio-1 ATCC VR 29, Vero 76, 72 h. An outline of the steps:
as §4

Data set [6] has as its system Vesicular stomatitis Indiana virus. Nature of the data set: Antiviral activity against Vesicular stomatitis virus Indiana ATCC VR 1540 infected in African green monkey Vero 76 cells after 3 days by plaque reduction assay. The data set is classed as functional, organism-based. As to conditions: ATCC VR 1540, Vero 76, 72 h.
The nature of data set [7]: Selectivity index, ratio of CC50 for African green monkey Vero 76 cells to EC50 for Coxsackievirus B5 Ohio-1 ATCC VR-29. The data set is classed as toxicity. As to conditions: read-out: Ratio CC50/EC50. The method, boiled down:
as §4

The test system of data set [8] is Human immunodeficiency virus 1. Briefly: Antiviral activity against HIV1 3B infected in human MT4 cells assessed as protection against virus-induced cytopathic effect after 3 to 4 days by MTT assay. As to conditions: Human immunodeficiency virus 1, 3B. The data set is classed as functional, organism-based. The method, boiled down:
as §1

A short description of data set [9]: Cytotoxicity against human MT4 cells assessed as reduction in cell viability after 48 to 96 hrs by MTT assay. It counts as cell-based. An outline of the steps:
as §2

The nature of data set [10]: Selectivity index, ratio of CC50 for MDBK cells to EC50 for BVDV NADL ATCC VR-534. The data set is classed as toxicity. As to conditions: cattle, read-out: Ratio CC50/EC50. An outline of the steps:
as §2

A short description of data set [11]: Cytotoxicity against MDBK cells assessed as reduction in cell viability after 48 to 96 hrs by MTT assay. The data set is classed as cell-based, Bos taurus. As to conditions: cattle. An outline of the steps:
as §2

The subject of data set [12] is Human poliovirus 1 strain Sabin. Nature of the data set: Antiviral activity against Poliovirus 1 Sabin ATCC VR 1562 infected in African green monkey Vero 76 cells after 2 days by plaque reduction assay. The data set is classed as functional, organism-based. As to conditions: Enterovirus C, ATCC VR 1562, Vero 76, 48 h.
Data set [13] is described as follows: Selectivity index, ratio of CC50 for human MT4 cells to EC50 for HIV1 3B. It counts as toxicity. The following applies: read-out: Ratio CC50/EC50. The method, boiled down:
as §1

Usually IC50 stands for the point on the concentration scale where inhibition reaches its midpoint. Turning to `C=CCCCOc1cnc2cc(C)c(C)cc2n1`, the IC50 in data set [1] was 0.22 µg/mL (≈ 0.908 µM).

In general, CC50 refers to the concentration giving 50% cytotoxicity. Usually EC50 stands for the concentration that produces a half-maximal response. `CCOC(=O)CC[C@H](NC(=O)c1ccc(SCc2ccc3nc(OC)c(OC)nc3c2)nc1)C(=O)OCC`: the CC50 was above 100 µM in data set [2], 85 µM in data set [4], 19 µM in [9] and above 100 µM in data set [11]. Besides, the concentration giving a half-maximal response (EC50) in [3] is 10 µM; in the data set on Human alphaherpesvirus 1, above 100 µM; in the data set on Yellow fever virus, above 85 µM; in the data set on Vaccinia virus it was above 100 µM; with Human orthopneumovirus, above 100 µM; in [5] it was above 85 µM. Also, the EC50 in the data set on Coxsackievirus B5 is 56 µM; in data set [6] it was above 100 µM; in [8], above 19 µM; in data set [12], above 100 µM. Moreover, the selectivity ratio is above 1.7 in data set [7] and above 10 in data set [10].

With `COc1nc2ccc(CSc3ccc4ccccc4c3)cc2nc1OC`, the CC50 in [2], in data set [4], in [9] and in data set [11] was above 100 µM each time. The EC50 (in data set [3]; with Human alphaherpesvirus 1; in the data set on Yellow fever virus; in the data set with Vaccinia virus; in the data set on Human orthopneumovirus; in [5]) was above 100 µM in each case. Also, the EC50 in the data set on Coxsackievirus B5 was above 100 µM; in [6], above 100 µM; in data set [8], 36 µM; in data set [12], above 100 µM. Moreover, in data set [13], the selectivity ratio worked out at 2.7.
